Compound activity from PubChem BioAssay.
An excerpt weighted towards active compounds, which were near 4.8% of everything screened.
697 NFkB inh – inhibitors of the PMA/ionomycin-induced NF-kB reporter in 697 B cells. 697 B-cell NF-kB luciferase reporter, 16 h. inhibition, % at 4 µM. 330,000 tested, 0.33% active. AID 435022; in the data active = inhibition above about 35%
Jurkat NFkB inh – inhibitors of the PMA/ionomycin-induced NF-kB reporter in Jurkat cells | PMA/ionomycin-induced NF-kB luciferase reporter, luminescence | AID 435003 | 330,000 tested, 0.53% active | inhibition, % at 4 µM; in the data active = inhibition above about 50%
HSF1 activator – increases HSF-1 driven luciferase reporter signal | NIH3T3-HGL HSF-1 luciferase reporter, MG132, 8 h; 100% = twice DMSO control signal | activation, % at 9 µM | 300,000 tested, 1.7% active;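 active = mean replicate activation of at least 50% with a set share of replicates each reaching 50%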;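 note: 0% = median of the neutral control wells and 100% = twice that signal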
GPR7 antag – antagonists of human GPR7 (neuropeptides B/W receptor 1); inhibition, % at 4.4 µM; GPR7-expressing cells, fluorescence antagonist assay; P48145; 290,000 tested, 1.1% active; AID 1861; in the data active = inhibition above about 16%, passing the limit was not always enough;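 note: cells stimulated with the agonist NPW; 0% = agonist with vehicle and 100% = vehicle without agonist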
Target sequence (P48145 whole entry, looked up): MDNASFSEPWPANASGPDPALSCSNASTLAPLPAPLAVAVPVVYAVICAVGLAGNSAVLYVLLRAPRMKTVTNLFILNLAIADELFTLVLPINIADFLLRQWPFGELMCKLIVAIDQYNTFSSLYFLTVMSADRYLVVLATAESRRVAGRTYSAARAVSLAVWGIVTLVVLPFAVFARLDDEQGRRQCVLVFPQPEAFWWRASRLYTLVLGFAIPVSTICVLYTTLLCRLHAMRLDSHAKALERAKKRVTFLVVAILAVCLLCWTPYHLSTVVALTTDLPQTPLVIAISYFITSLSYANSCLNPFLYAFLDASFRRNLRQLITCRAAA
T cruzi inh – blocks replication of Trypanosoma cruzi | T. cruzi beta-gal in NIH3T3, luminescence, 90 h | inhibition, % (test concentration not listed) | 300,000 tested, 1.4% active;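 active = mean inhibition across valid replicates above about 55%, limit read from the data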;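 note: signal also drops with host cell toxicity which is not excluded here; 0% = plate median of DMSO wells and 100% = zero luminescence signal; higher percent means less beta-gal luminescence so fewer parasites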
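System: NIH/3T3 fibroblasts plus reporter T. cruzi. Medium: DMEM plus 2% FBS. Probe or stimulus: 5000 reporter trypomastigotes per well. Compound: single 50 nL compound addition per well in DMSO. Incubation: co-culture of at least 90 h after 3 h attachment. Detection: GalScreen β-gal luminescence, detergent lysis, 60 min. Evaluation: parasite load inhibition, %.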
HSF1 inhib – HSF1 inhibition; AID 2098; 300,000 tested, 0.77% active; NIH3T3-HGL HSE-luciferase, MG132-induced, luminescence 8 h; stronger effect = lower value; activity change, negative = inhibition, % at 7.5 µM (by protocol);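 active = more than half of replicate wells show activity change below -50%, luminescence cut by over half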;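 note: luciferase reports HSF-1 transcriptional activity via heat shock element; 0% = median of DMSO wells and -100% = zero luminescence signal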
Numbers without * were called inactive; ? = inconclusive; nt = no result shown.

SMILES	697 NFkB inh	Jurkat NFkB inh	HSF1 activator	GPR7 antag	T cruzi inh	HSF1 inhib
COc1cc(C2CC(c3cccnc3)=NN2c2ccc(F)cc2)cc(OC)c1OC (stereo not given)	-7	13	65*	1	24	50
CC(C)(C)c1cnnn1-c1ccc(C(=O)CCl)cc1	10	-15	-67	0	-9	-57*
CC1=CSC2=NS(=O)(=O)CCN12	1	8	-2	-6	-22	0
O=C(Cn1c(=O)oc2ccccc21)N1CCN(S(=O)(=O)c2ccccc2)CC1	9	-1	nt	nt	nt	nt
CC(C)c1ccc(N=c2c([N+](=O)[O-])nn(-c3ccc4c(c3)OCCO4)n2O)cc1	-14	3	-8	9	53	0
CCCC(C)NC(=O)C1c2ccccc2Oc2ccccc21 (stereo not given)	-7	7	-67	-7	-5	-61*
Cc1ccccc1CN1C(=O)c2ccccc2Sc2ccc(C(=O)NCCN3CCOCC3)cc21	-24	2	60*	23	23	27
Brc1ccc2ncnc(Nc3ccc(N4CCOCC4)cc3)c2c1	-6	17	-32	1	62*	-28
O=C(CCl)N(c1ccccc1)C1CCCCC1	-9	1	-54	-1	65*	?
Cc1cc(Cl)cc(Br)c1OCCCN1C(=O)NC(C)(C)C1=O	-5	6	75*	6	3	32
Cc1ccc2nc3c(cc(C(N)=S)c(=N)n3CCCOC(C)C)c(=O)n2c1	20	40	19	-8	64*	1
CC(=O)N(CCC(c1ccco1)C(C)C)Cc1ccc(OC(C)C)cc1 (stereo not given)	0	12	nt	-8	nt	nt
COc1ccc(CNc2ccc(Cl)cc2)cc1Cn1ccnc1	-43	-26	10	24	59*	-1
O=C(c1ccc2c(c1)OCCO2)N1CCN(Cc2c(F)cccc2Cl)CC1	-14	5	nt	nt	nt	nt
COCCNC(=O)NC(=O)CSc1nc(C)c(C)c(C)n1	-28	-21	-10	9	0	4
CCCCCCCN(C(=O)CCl)c1ccccc1C	1	-2	94*	-1	2	34
Cc1ccc(S(=O)(=O)NCC(=O)OC(C)C(=O)NC2CCCCC2C)cc1C (stereo not given)	-6	-1	nt	nt	nt	nt
CCN(c1ccccc1)S(=O)(=O)c1ccc(Cl)c(NC(=O)CSc2nnc(C)s2)c1	6	7	-73	-16	0	-66*
COC(=O)c1ccc(CNC(=O)COC(=O)COc2ccc(OC)cc2)cc1	-1	1	-73	-7	-17	-68*
O=C(Nc1ccccc1-c1nc2ccccc2s1)c1ccco1	-20	-32	0	10	34	1
Brc1cnc2nc(SC/C=C/c3ccccc3)[nH]c2c1	8	7	62*	-7	-16	50
Cc1ccc(CNc2ccc3c(c2)OCO3)cc1	nt	nt	4	7	82*	15
O=C(Nc1ccc(Cl)c([N+](=O)[O-])c1)Nc1nc2ccccc2s1	16	5	20	12	6	15
O=C(COc1ccc(S(=O)(=O)N2CCCC2)cc1)Nc1ccc2c(c1)OCCO2	7	-4	-19	-3	-11	-17
O=C(Cn1cnc2ccccc2c1=O)Nc1ccc2c(c1)OCO2	-41	-36	13	-10	-3	-1
COc1cc2c(cc1NC(=O)c1cc(-c3ccccn3)nc3ccccc13)oc1ccccc12	19	-9	10	-3	?	7
O=C(Cc1ccccc1)NNS(=O)(=O)c1ccc(F)cc1	7	10	6	-2	-25	1
O=P(COCCCCCOCP(=O)(c1ccccc1)c1ccccc1)(c1ccccc1)c1ccccc1	-25	8	14	-11	30	14
